Data as given in ChEMBL document CHEMBL5696444 (Nat Commun, 2017).
Calls of active or inactive are those of the source. The rule behind the calls is not given here.

Legend:
[1] = test system: HCT-116; experiment: Induction of apoptosis in human HCT-116 cells assessed as early apoptosis at 0.1 uM incubated for > 6 hrs by annexin V/PI staining based analysis (Rvb=3.29%); type: functional
[2] = test system: HCT-116; experiment: Induction of apoptosis in human HCT-116 cells assessed as late apoptosis at 0.1 uM incubated for > 6 hrs by annexin V/PI staining based analysis (Rvb=6.12%); type: functional
[3] = test system: HCT-116; experiment: Induction of apoptosis in human HCT-116 cells assessed as viable cells at 0.5 uM incubated for > 6 hrs by annexin V/PI staining based analysis (Rvb=90.04%); type: functional; details: read-out: Activity
[4] = test system: HCT-116; experiment: Induction of apoptosis in human HCT-116 cells assessed as necrosis cells at 0.5 uM incubated for > 6 hrs by annexin V/PI staining based analysis (Rvb=0.55%); type: functional
[5] = test system: HCT-116; experiment: Induction of apoptosis in human HCT-116 cells assessed as late apoptosis at 10 uM incubated for > 6 hrs by annexin V/PI staining based analysis (Rvb=6.12%); type: functional
[6] = molecular target: Dual specificity protein kinase CLK1 (Homo sapiens) (UniProt P49759); experiment: Inhibition of CLK1 (unknown origin) at 1110 nM in the presence of ATP by Kinome scan method relative to control; details: time > 6.0 hrs
[7] = molecular target: Dual specificity protein kinase CLK2 (Homo sapiens, UniProt P49760); experiment: Inhibition of N-terminal FLAG-tagged human CLK2 at 1110 nM in the presence of ATP by Kinome scan method relative to control
[8] = molecular target: Dual specificity protein kinase CLK3 (Homo sapiens) (UniProt P49761); experiment: Inhibition of CLK3 (unknown origin) at 123 nM in the presence of ATP by Kinome scan method relative to control; details: time > 6.0 hrs
[9] = molecular target: Dual specificity tyrosine-phosphorylation-regulated kinase 3 (Homo sapiens) (UniProt O43781); experiment: Inhibition of DYRK3 (unknown origin) at 123 nM in the presence of ATP by Kinome scan method relative to control; details: time > 6.0 hrs
[10] = molecular target: Tyrosine-protein kinase ABL1 (Homo sapiens) (UniProt P00519); experiment: Inhibition of ABL1 (unknown origin) at 1000 nM in the presence of ATP by Kinome scan method relative to control; details: time > 6.0 hrs
[11] = molecular target: RAC-alpha serine/threonine-protein kinase (Homo sapiens) (UniProt P31749); experiment: Inhibition of AKT1 (unknown origin) at 100 nM in the presence of ATP by Kinome scan method relative to control
[12] = organism: Homo sapiens; experiment: Inhibition of CDK2/cyclin A (unknown origin) at 100 nM in the presence of ATP by Kinome scan method relative to control
[13] = molecular target: Serine/threonine-protein kinase Chk1 (Homo sapiens) (UniProt O14757); experiment: Inhibition of CHEK1 (unknown origin) at 100 nM in the presence of ATP by Kinome scan method relative to control
[14] = molecular target: Serine/threonine-protein kinase Chk2 (Homo sapiens) (UniProt O96017); experiment: Inhibition of CHEK2 (unknown origin) at 100 nM in the presence of ATP by Kinome scan method relative to control
[15] = molecular target: Casein kinase I isoform alpha (Homo sapiens) (UniProt P48729); experiment: Inhibition of CSNK1A1 (unknown origin) at 100 nM in the presence of ATP by Kinome scan method relative to control
[16] = molecular target: Ephrin type-B receptor 1 (Homo sapiens) (UniProt P54762); experiment: Inhibition of EPHB1 (unknown origin) at 1000 nM in the presence of ATP by Kinome scan method relative to control
[17] = molecular target: Fibroblast growth factor receptor 1 (Homo sapiens) (UniProt P11362); experiment: Inhibition of FGFR1 (unknown origin) at 100 nM in the presence of ATP by Kinome scan method relative to control
[18] = molecular target: Hepatocyte growth factor receptor (Homo sapiens) (UniProt P08581); experiment: Inhibition of MET (unknown origin) at 1000 nM in the presence of ATP by Kinome scan method relative to control
[19] = molecular target: cAMP-dependent protein kinase catalytic subunit alpha (Homo sapiens) (UniProt P17612); experiment: Inhibition of PRKACA (unknown origin) at 100 nM in the presence of ATP by Kinome scan method relative to control
[20] = molecular target: Protein kinase C theta type (Homo sapiens) (UniProt Q04759); experiment: Inhibition of PRKCQ (unknown origin) at 100 nM in the presence of ATP by Kinome scan method relative to control
[21] = molecular target: Proto-oncogene tyrosine-protein kinase receptor Ret (Homo sapiens) (UniProt P07949); experiment: Inhibition of RET (unknown origin) at 1000 nM in the presence of ATP by Kinome scan method relative to control
[22] = molecular target: Dual specificity protein kinase CLK1 (Homo sapiens) (UniProt P49759); experiment: Inhibition of CLK (unknown origin) in human MDA-MB-468 cells assessed as SRSF4 phosphorylation level incubated for 3 hrs by immunoblot analysis; type: cell-based
[23] = test system: HCT-116; experiment: Induction of cell cycle arrest in human HCT-116 cells assessed as S phase at 10 uM incubated for 6 hrs by flow cytometry analysis (Rvb=39.3%); type: functional
[24] = test system: HCT-116; experiment: Induction of cell cycle arrest in human HCT-116 cells assessed as G0/G1 phase at 0.1 uM incubated for 24 hrs by flow cytometry analysis (Rvb=35.7%); type: functional
[25] = test system: HCT-116; experiment: Induction of cell cycle arrest in human HCT-116 cells assessed as G2/M phase at 0.5 uM incubated for 24 hrs by flow cytometry analysis (Rvb=17.9%); type: functional
[26] = test system: HCT-116; experiment: Induction of cell cycle arrest in human HCT-116 cells assessed as S phase at 5 uM incubated for 24 hrs by flow cytometry analysis (Rvb=46.4%); type: functional
[27] = test system: HCT-116; experiment: Induction of cell cycle arrest in human HCT-116 cells assessed as sub G0/G1 phase at 10 uM incubated for 24 hrs by flow cytometry analysis (Rvb=2.5%); type: functional
[28] = test system: HCT-116; experiment: Induction of cell cycle arrest in human HCT-116 cells assessed as G0/G1 phase at 10 uM incubated for 24 hrs by flow cytometry analysis (Rvb=35.7%); type: functional
[29] = Stability of compound in tissue culture medium assessed as remaining parent compound at 5.30 uM incubated for 48 hrs; type: physicochemical; details: read-out: Stability
[30] = molecular target: Dual specificity protein kinase CLK1 (Homo sapiens) (UniProt P49759); experiment: Inhibition of CLK (unknown origin) in human HCT-116 cells assessed as induction in alternative splicing effect in S6K canonical isoform incubated for 6 hrs by RT-PCR analysis; type: cell-based; details: dose 0.2-5 µM
How it was run: (§1)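 Cells exposed to graded T3 concentrations for 6 h (chosen to avoid cytotoxicity), with a DMSO vehicle control. Total RNA was reverse-transcribed with oligo-dT primers. Targeted splice or conjoined-gene products were quantified by real-time qPCR or by targeted next-generation sequencing. Conjoined-gene isoform expression was normalized to a sequenced housekeeping gene.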

[31] = molecular target: Dual specificity protein kinase CLK1 (Homo sapiens) (UniProt P49759); experiment: Inhibition of CLK (unknown origin) in human HCT-116 cells assessed as induction in alternative splicing effect in S6K skipped exon incubated for 6 hrs by RT-PCR analysis; type: cell-based; details: dose 0.2-5 µM; how it was run: as §1
[32] = molecular target: 3-phosphoinositide-dependent protein kinase 1 (PDPK1) (Homo sapiens) (UniProt O15530); experiment: Inhibition of PDK1 Direct (unknown origin) at 1000 nM in the presence of ATP by Kinome scan method relative to control
Chain of 3-phosphoinositide-dependent protein kinase 1 (PDPK1) (Homo sapiens) (O15530 whole entry, looked up): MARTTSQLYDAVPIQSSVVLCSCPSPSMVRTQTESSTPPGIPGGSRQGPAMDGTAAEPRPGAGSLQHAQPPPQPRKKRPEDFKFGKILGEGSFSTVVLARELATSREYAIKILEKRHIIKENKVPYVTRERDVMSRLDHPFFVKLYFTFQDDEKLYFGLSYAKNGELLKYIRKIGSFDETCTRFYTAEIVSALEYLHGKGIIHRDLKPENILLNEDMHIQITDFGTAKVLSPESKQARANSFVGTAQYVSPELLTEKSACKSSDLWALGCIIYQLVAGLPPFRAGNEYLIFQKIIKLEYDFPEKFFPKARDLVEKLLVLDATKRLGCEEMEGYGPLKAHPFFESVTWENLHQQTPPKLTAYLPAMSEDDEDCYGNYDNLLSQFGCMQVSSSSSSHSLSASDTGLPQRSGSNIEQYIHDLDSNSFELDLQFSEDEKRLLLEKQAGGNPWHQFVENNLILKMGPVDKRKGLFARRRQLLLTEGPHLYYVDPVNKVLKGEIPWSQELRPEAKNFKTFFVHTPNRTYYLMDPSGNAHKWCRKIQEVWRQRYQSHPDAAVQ

Chain of Dual specificity protein kinase CLK1 (Homo sapiens) (P49759 whole entry, looked up, canonical isoform): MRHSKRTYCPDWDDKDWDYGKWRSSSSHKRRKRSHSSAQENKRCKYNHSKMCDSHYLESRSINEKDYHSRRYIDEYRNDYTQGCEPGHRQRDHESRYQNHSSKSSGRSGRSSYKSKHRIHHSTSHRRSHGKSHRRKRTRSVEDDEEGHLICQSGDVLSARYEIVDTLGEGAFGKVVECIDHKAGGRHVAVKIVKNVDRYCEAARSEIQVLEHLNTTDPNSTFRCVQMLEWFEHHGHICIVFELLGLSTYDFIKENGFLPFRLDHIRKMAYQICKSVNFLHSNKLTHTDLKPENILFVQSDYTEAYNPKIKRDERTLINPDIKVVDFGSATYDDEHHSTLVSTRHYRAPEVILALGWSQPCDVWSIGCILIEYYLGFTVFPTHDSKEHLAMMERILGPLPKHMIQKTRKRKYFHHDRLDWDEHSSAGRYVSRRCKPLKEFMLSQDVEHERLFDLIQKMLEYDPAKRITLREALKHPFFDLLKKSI
Chain of Hepatocyte growth factor receptor (Homo sapiens) (P08581 whole entry): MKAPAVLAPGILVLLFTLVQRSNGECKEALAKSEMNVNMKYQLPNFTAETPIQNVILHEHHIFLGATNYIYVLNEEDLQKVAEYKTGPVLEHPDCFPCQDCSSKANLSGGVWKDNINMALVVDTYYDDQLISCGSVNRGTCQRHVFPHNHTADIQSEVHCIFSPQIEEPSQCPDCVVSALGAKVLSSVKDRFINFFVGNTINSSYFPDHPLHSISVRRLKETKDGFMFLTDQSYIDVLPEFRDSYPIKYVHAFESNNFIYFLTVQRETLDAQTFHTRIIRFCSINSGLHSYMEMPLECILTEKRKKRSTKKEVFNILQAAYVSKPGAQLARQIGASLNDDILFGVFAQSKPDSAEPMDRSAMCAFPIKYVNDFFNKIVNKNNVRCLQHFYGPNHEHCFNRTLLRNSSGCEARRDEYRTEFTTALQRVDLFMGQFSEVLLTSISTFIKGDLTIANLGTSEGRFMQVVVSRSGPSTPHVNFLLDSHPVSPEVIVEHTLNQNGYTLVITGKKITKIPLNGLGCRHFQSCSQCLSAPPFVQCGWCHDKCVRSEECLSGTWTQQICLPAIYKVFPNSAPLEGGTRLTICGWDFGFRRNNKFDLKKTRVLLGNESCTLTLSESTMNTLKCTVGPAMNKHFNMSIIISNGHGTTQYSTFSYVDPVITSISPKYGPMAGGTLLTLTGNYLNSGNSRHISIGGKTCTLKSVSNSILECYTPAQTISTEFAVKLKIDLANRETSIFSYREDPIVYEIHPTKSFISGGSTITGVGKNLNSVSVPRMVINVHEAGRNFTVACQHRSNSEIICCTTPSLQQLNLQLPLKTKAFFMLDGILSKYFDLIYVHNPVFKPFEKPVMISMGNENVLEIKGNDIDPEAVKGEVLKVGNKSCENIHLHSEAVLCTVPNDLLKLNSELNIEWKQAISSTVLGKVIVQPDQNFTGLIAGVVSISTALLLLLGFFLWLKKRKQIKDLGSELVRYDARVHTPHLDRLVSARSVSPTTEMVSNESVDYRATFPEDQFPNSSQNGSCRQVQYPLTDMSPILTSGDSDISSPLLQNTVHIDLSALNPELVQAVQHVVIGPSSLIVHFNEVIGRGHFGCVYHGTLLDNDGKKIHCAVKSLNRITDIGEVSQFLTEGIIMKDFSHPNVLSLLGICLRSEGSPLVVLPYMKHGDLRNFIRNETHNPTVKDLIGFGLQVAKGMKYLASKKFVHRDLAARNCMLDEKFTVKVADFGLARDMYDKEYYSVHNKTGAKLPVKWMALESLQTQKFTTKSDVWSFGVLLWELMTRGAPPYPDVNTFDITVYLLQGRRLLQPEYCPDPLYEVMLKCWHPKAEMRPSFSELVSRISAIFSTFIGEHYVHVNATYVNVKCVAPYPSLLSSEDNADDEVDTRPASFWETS
Chain of Serine/threonine-protein kinase Chk2 (Homo sapiens) (O96017 whole entry, canonical isoform): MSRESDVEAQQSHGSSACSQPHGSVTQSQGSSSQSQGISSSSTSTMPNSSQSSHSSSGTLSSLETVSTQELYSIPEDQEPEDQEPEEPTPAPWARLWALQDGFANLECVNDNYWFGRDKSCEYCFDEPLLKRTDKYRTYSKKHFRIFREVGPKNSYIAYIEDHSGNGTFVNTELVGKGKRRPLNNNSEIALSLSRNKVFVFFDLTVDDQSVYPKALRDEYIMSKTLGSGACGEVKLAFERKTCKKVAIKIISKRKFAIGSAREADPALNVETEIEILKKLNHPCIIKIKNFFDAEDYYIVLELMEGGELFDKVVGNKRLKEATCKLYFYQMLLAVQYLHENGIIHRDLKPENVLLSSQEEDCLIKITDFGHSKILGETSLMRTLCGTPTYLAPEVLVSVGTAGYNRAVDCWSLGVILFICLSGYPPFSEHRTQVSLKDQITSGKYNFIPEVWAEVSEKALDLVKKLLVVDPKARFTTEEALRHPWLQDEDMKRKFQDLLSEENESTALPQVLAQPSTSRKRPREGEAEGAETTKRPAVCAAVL
Chain of Fibroblast growth factor receptor 1 (Homo sapiens) (P11362 22-822 limits assumed): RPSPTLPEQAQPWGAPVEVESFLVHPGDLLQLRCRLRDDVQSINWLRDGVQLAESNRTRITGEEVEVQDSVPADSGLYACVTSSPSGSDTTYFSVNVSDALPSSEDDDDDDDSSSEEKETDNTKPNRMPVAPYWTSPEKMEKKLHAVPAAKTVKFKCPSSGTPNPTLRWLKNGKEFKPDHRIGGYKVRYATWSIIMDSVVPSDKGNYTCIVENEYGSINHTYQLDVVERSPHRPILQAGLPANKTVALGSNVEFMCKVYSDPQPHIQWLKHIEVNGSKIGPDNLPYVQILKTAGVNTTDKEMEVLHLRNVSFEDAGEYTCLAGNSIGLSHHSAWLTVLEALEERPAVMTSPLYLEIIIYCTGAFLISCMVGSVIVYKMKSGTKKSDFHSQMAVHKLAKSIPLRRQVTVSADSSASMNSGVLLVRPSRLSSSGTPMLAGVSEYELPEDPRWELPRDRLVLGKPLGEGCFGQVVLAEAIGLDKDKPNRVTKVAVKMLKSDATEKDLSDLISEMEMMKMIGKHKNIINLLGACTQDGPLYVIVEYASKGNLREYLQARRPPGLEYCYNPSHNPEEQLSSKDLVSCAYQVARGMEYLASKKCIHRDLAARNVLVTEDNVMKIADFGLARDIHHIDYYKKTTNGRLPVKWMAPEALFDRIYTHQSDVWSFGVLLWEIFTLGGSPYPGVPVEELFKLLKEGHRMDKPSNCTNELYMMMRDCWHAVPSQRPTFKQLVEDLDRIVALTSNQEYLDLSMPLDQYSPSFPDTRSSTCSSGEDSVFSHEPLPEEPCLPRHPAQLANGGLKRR
Chain of Tyrosine-protein kinase ABL1 (Homo sapiens) (P00519 whole entry): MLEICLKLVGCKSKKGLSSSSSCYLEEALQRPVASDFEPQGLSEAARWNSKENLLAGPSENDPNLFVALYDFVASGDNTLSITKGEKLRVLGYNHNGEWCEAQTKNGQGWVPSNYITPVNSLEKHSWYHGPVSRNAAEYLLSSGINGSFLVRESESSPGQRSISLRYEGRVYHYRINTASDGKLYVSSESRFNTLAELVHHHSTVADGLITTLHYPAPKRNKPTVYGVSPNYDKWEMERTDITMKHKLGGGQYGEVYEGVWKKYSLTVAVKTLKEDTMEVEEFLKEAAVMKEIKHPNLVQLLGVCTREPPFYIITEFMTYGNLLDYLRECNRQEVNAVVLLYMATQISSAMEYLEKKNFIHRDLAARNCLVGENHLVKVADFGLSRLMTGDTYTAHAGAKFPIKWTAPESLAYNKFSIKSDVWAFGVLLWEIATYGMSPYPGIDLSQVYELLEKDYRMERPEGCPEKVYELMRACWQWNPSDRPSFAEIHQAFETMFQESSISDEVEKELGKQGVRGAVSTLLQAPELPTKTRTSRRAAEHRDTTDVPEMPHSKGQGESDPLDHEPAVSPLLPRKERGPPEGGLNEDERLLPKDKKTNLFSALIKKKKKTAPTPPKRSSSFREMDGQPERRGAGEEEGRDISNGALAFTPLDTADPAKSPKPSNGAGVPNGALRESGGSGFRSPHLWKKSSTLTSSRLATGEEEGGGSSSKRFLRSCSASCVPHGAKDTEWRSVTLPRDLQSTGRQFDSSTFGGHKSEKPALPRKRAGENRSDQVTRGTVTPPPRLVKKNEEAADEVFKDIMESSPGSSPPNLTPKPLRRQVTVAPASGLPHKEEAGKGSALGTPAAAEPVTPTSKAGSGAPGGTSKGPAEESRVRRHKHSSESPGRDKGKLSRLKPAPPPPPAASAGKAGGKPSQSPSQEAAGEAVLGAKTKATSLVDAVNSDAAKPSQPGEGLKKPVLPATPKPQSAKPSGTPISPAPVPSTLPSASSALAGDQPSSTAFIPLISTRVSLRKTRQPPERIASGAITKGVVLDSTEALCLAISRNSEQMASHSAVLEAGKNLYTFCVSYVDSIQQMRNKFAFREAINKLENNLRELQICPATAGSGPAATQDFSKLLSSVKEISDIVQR

Compound: CN1CCN(C(=O)C(C)(C)c2ccc(C(=O)Nc3cn4cc(-c5ccncc5)ccc4n3)cc2)CC1 [T3-CLK]
- Activity [1]: 3.11%
- Activity [2]: 8.29%
- viability at 0.5 µM [3]: 89.4%
- Activity [4]: 0.69%
- Activity [5]: 8.13%
- inhibition [6]: 99%
- inhibition [7]: 100%
- inhibition [8]: 38%
- inhibition [9]: -2%
- inhibition [10]: 56%
- inhibition [11]: -8%
- inhibition [12]: 0%
- inhibition [13]: 10%
- inhibition [14]: 22%
- inhibition [15]: -4%
- inhibition [16]: 4%
- inhibition [17]: 4%
- inhibition [18]: -7%
- inhibition [19]: -2%
- inhibition [20]: 5%
- inhibition [21]: -2%
- inhibition [22]: Active
- Activity [23]: 45.3%
- Activity [24]: 38.7%
- Activity [25]: 68.1%
- Activity [26]: 45.5%
- Activity [27]: 19%
- Activity [28]: 21.3%
- remaining at 48 h, 5.3 µM [29]: 98.7%
- inhibition [30]: Dose-Dependent Effect
- inhibition [31]: Dose-Dependent Effect
- inhibition [32]: 2%
